# In ChEMBL document CHEMBL4689842, “EUbOPEN Chemogenomics Library wave 1” (2021):
# Where “and” joins values, the source holds several entries; their conditions need not be identical. Equal values may be shown once.
# System: Fibroblast
# Assay: Multiplex assay against human fibroblast
# Format: toxicity, cell-based
# How it was run: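 With compound added, live cells were imaged on a CQ1 microscope at 37°C and 5% CO2; staining with Hoechst33342, BioTracker Green Microtubule Cytoskeleton Dye, MitoTracker Red and Annexin V Alexa Fluor 680 had been done at seeding. The CellPathfinder machine-learning gating scheme split cells into Hoechst high-intensity objects or normal cells, normal cells into healthy, pyknosed or fragmented nuclei, and pyknosed cells into mitotic or apoptotic. The tubulin, mitochondrial-mass and membrane-permeability phenotypes are per cents of healthy-nucleus cells.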
# [1] = 12 h, 1 µM, compound concentration 1 uM, replicate 1
# [2] = 12 h, 1 µM, compound concentration 1 uM, replicate 2
# [3] = 12 h, 10 µM, compound concentration 10 uM, replicate 1
# [4] = 12 h, 10 µM, compound concentration 10 uM, replicate 2
# [5] = 24 h, 1 µM, compound concentration 1 uM, replicate 1
# [6] = 24 h, 1 µM, compound concentration 1 uM, replicate 2
# [7] = 24 h, 10 µM, compound concentration 10 uM, replicate 1
# [8] = 24 h, 10 µM, compound concentration 10 uM, replicate 2
# [9] = 48 h, 10 µM, compound concentration 10 uM, replicate 1
# [10] = 48 h, 10 µM, compound concentration 10 uM, replicate 2
compound,measurement,setting,value
Cl.O=C(c1ccc(Nc2nccc(-c3cc4ccccc4s3)n2)cc1)N1CCC(N2CCCC2)CC1,Population Apoptotic (%),[1],84%
same,Population Fragmented Nuclei (%),[1],42%
same,Population Healthy Nuclei (%),[1],48%
same,Population Hoechst High Intensity Objects (%),[1],21%
same,Population Membrane Permeable-Phenotype (%),[1],4%
same,Population Mitochondria Different-Phenotype (%),[1],10%
same,Population Mitotic Cells (%),[1],15%
same,Population Normal (%),[1],78%
same,Population Pyknosed Nuclei (%),[1],9%
same,Population Tubulin-Different-Phenotype (%),[1],14%
same,Total Cell Count,[1],260
same,Population Apoptotic (%),[2],55%
same,Population Fragmented Nuclei (%),[2],53%
same,Population Healthy Nuclei (%),[2],32%
same,Population Hoechst High Intensity Objects (%),[2],36%
same,Population Membrane Permeable-Phenotype (%),[2],0%
same,Population Mitochondria Different-Phenotype (%),[2],9%
same,Population Mitotic Cells (%),[2],44%
same,Population Normal (%),[2],63%
same,Population Pyknosed Nuclei (%),[2],13%
same,Total Cell Count,[2],102
same,Population Apoptotic (%),[3],73% and 44%
same,Population Fragmented Nuclei (%),[3],31% and 33%
same,Population Healthy Nuclei (%),[3],16% and 12%
same,Population Hoechst High Intensity Objects (%),[3],19% and 12%
same,Population Mitochondria Different-Phenotype (%),[3],26% and 36%
same,Population Mitotic Cells (%),[3],26% and 55%
same,Population Normal (%),[3],80% and 87%
same,Population Pyknosed Nuclei (%),[3],52% and 53%
same,Population Tubulin-Different-Phenotype (%),[3],66% and 53%
same,Total Cell Count,[3],115 and 265
same,Population Apoptotic (%),[4],93% and 82%
same,Population Fragmented Nuclei (%),[4],35% and 54%
same,Population Healthy Nuclei (%),[4],7% and 10%
same,Population Hoechst High Intensity Objects (%),[4],21% and 38%
same,Population Membrane Permeable-Phenotype (%),[4],50% and 42%
same,Population Mitochondria Different-Phenotype (%),[4],100% and 57%
same,Population Mitotic Cells (%),[4],6% and 17%
same,Population Normal (%),[4],78% and 61%
same,Population Pyknosed Nuclei (%),[4],57% and 34%
same,Population Tubulin-Different-Phenotype (%),[4],100% and 57%
same,Total Cell Count,[4],73 and 108
same,Population Apoptotic (%),[5],76%
same,Population Fragmented Nuclei (%),[5],44%
same,Population Healthy Nuclei (%),[5],47%
same,Population Hoechst High Intensity Objects (%),[5],23%
same,Population Membrane Permeable-Phenotype (%),[5],4%
same,Population Mitochondria Different-Phenotype (%),[5],3%
same,Population Mitotic Cells (%),[5],23%
same,Population Normal (%),[5],76%
same,Population Pyknosed Nuclei (%),[5],8%
same,Population Tubulin-Different-Phenotype (%),[5],10%
same,Total Cell Count,[5],340
same,Population Apoptotic (%),[6],0%
same,Population Fragmented Nuclei (%),[6],60%
same,Population Healthy Nuclei (%),[6],34%
same,Population Hoechst High Intensity Objects (%),[6],32%
same,Population Membrane Permeable-Phenotype (%),[6],8%
same,Population Mitochondria Different-Phenotype (%),[6],20%
same,Population Mitotic Cells (%),[6],100%
same,Population Normal (%),[6],67%
same,Population Pyknosed Nuclei (%),[6],5%
same,Population Tubulin-Different-Phenotype (%),[6],32%
same,Total Cell Count,[6],108
same,Population Apoptotic (%),[7],71%
same,Population Fragmented Nuclei (%),[7],43% and 48%
same,Population Hoechst High Intensity Objects (%),[7],16% and 20%
same,Population Membrane Permeable-Phenotype (%),[7],33% and 14%
same,Population Mitochondria Different-Phenotype (%),[7],22% and 14%
same,Population Mitotic Cells (%),[7],28%
same,Population Normal (%),[7],83% and 79%
same,Population Pyknosed Nuclei (%),[7],46% and 48%
same,Population Tubulin-Different-Phenotype (%),[7],66% and 71%
same,Total Cell Count,[7],112 and 297
same,Population Apoptotic (%),[8],88% and 100%
same,Population Fragmented Nuclei (%),[8],66% and 26%
same,Population Hoechst High Intensity Objects (%),[8],45% and 31%
same,Population Membrane Permeable-Phenotype (%),[8],50% and 100%
same,Population Mitotic Cells (%),[8],11% and 0%
same,Population Normal (%),[8],54% and 68%
same,Population Pyknosed Nuclei (%),[8],29% and 58%
same,Population Tubulin-Different-Phenotype (%),[8],50% and 87%
same,Total Cell Count,[8],105 and 76
same,Population Apoptotic (%),[9],91%
same,Population Fragmented Nuclei (%),[9],55%
same,Population Healthy Nuclei (%),[9],24%
same,Population Hoechst High Intensity Objects (%),[9],49%
same,Population Membrane Permeable-Phenotype (%),[9],33%
same,Population Mitochondria Different-Phenotype (%),[9],33%
same,Population Mitotic Cells (%),[9],8%
same,Population Normal (%),[9],50%
same,Population Pyknosed Nuclei (%),[9],19%
same,Population Tubulin-Different-Phenotype (%),[9],66%
same,Total Cell Count,[9],120
same,Population Apoptotic (%),[10],50%
same,Population Fragmented Nuclei (%),[10],78%
same,Population Healthy Nuclei (%),[10],17%
same,Population Hoechst High Intensity Objects (%),[10],50%
same,Population Membrane Permeable-Phenotype (%),[10],62%
same,Population Mitochondria Different-Phenotype (%),[10],12%
same,Population Mitotic Cells (%),[10],50%
same,Population Normal (%),[10],49%
same,Population Pyknosed Nuclei (%),[10],4%
same,Population Tubulin-Different-Phenotype (%),[10],62%
same,Total Cell Count,[10],93
CCn1cc(-c2ccnc3[nH]c(-c4cccc(CN(C)C)c4)cc23)c(-c2ccc(NC(=O)N(C)C)cc2)n1 [GSK-1070916],Population Apoptotic (%),[1],80%
same,Population Fragmented Nuclei (%),[1],33%
same,Population Healthy Nuclei (%),[1],51%
same,Population Hoechst High Intensity Objects (%),[1],13%
same,Population Membrane Permeable-Phenotype (%),[1],4%
same,Population Mitochondria Different-Phenotype (%),[1],0%
same,Population Mitotic Cells (%),[1],19%
same,Population Normal (%),[1],86%
same,Population Pyknosed Nuclei (%),[1],14%
same,Population Tubulin-Different-Phenotype (%),[1],5%
same,Total Cell Count,[1],205
same,Population Apoptotic (%),[2],25%
same,Population Fragmented Nuclei (%),[2],56%
same,Population Healthy Nuclei (%),[2],34%
same,Population Hoechst High Intensity Objects (%),[2],46%
same,Population Membrane Permeable-Phenotype (%),[2],26%
same,Population Mitochondria Different-Phenotype (%),[2],6%
same,Population Mitotic Cells (%),[2],75%
same,Population Normal (%),[2],53%
same,Population Pyknosed Nuclei (%),[2],9%
same,Population Tubulin-Different-Phenotype (%),[2],13%
same,Total Cell Count,[2],83
same,Population Apoptotic (%),[3],60%
same,Population Fragmented Nuclei (%),[3],23%
same,Population Healthy Nuclei (%),[3],56%
same,Population Hoechst High Intensity Objects (%),[3],44%
same,Population Membrane Permeable-Phenotype (%),[3],5%
same,Population Mitochondria Different-Phenotype (%),[3],2%
same,Population Mitotic Cells (%),[3],39%
same,Population Normal (%),[3],55%
same,Population Pyknosed Nuclei (%),[3],19%
same,Population Tubulin-Different-Phenotype (%),[3],27%
same,Total Cell Count,[3],473
same,Population Apoptotic (%),[4],33%
same,Population Fragmented Nuclei (%),[4],54%
same,Population Healthy Nuclei (%),[4],35%
same,Population Hoechst High Intensity Objects (%),[4],49%
same,Population Membrane Permeable-Phenotype (%),[4],4%
same,Population Mitochondria Different-Phenotype (%),[4],13%
same,Population Mitotic Cells (%),[4],66%
same,Population Normal (%),[4],50%
same,Population Pyknosed Nuclei (%),[4],9%
same,Population Tubulin-Different-Phenotype (%),[4],52%
same,Total Cell Count,[4],127
same,Population Apoptotic (%),[5],70%
same,Population Fragmented Nuclei (%),[5],32%
same,Population Healthy Nuclei (%),[5],56%
same,Population Hoechst High Intensity Objects (%),[5],19%
same,Population Membrane Permeable-Phenotype (%),[5],3%
same,Population Mitochondria Different-Phenotype (%),[5],1%
same,Population Mitotic Cells (%),[5],30%
same,Population Normal (%),[5],80%
same,Population Tubulin-Different-Phenotype (%),[5],5%
same,Total Cell Count,[5],222
same,Population Apoptotic (%),[6],66%
same,Population Fragmented Nuclei (%),[6],62%
same,Population Healthy Nuclei (%),[6],26%
same,Population Hoechst High Intensity Objects (%),[6],23%
same,Population Membrane Permeable-Phenotype (%),[6],21%
same,Population Mitochondria Different-Phenotype (%),[6],14%
same,Population Mitotic Cells (%),[6],33%
same,Population Normal (%),[6],76%
same,Population Pyknosed Nuclei (%),[6],11%
same,Population Tubulin-Different-Phenotype (%),[6],21%
same,Total Cell Count,[6],69
same,Population Apoptotic (%),[7],49%
same,Population Fragmented Nuclei (%),[7],24%
same,Population Healthy Nuclei (%),[7],51%
same,Population Hoechst High Intensity Objects (%),[7],50%
same,Population Membrane Permeable-Phenotype (%),[7],0%
same,Population Mitochondria Different-Phenotype (%),[7],10%
same,Population Mitotic Cells (%),[7],50%
same,Population Normal (%),[7],50%
same,Population Pyknosed Nuclei (%),[7],24%
same,Population Tubulin-Different-Phenotype (%),[7],31%
same,Total Cell Count,[7],430
same,Population Apoptotic (%),[8],20%
same,Population Fragmented Nuclei (%),[8],45%
same,Population Healthy Nuclei (%),[8],40%
same,Population Hoechst High Intensity Objects (%),[8],44%
same,Population Membrane Permeable-Phenotype (%),[8],3%
same,Population Mitochondria Different-Phenotype (%),[8],20%
same,Population Mitotic Cells (%),[8],80%
same,Population Normal (%),[8],55%
same,Population Pyknosed Nuclei (%),[8],14%
same,Population Tubulin-Different-Phenotype (%),[8],51%
same,Total Cell Count,[8],129
